In the EternaBench riboswitch data:

Tested on: MS2 coat protein
Experiment: apparent Kd, MS2 coat protein; higher = weaker binding; RNA-MaP array; FMN 200 µM where present
Procedure, shortened: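 Apparent Kd: the median of filtered binding-curve fits from single clusters. Designs were transcribed on Illumina sequencing-chip clusters by stalled E. coli RNA polymerase and titrated with SNAP-549-labelled MS2 coat protein from 0.7 or 1.5 nM, doubling to 3 µM, in 100 mM Tris-HCl pH 7.5, 80 mM KCl, 4 mM MgCl2, BSA, DTT, yeast tRNA and Tween-20. Each series ran without and then with constant ligand, and green signal was normalised to red-channel RNA signal and control-cluster median Fmax.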

[1] = designed as: ON switch for flavin mononucleotide, no ligand
[2] = ligand present: flavin mononucleotide, designed as: ON switch for flavin mononucleotide
[3] = designed as: OFF switch for flavin mononucleotide, no ligand
[4] = ligand present: flavin mononucleotide, designed as: OFF switch for flavin mononucleotide

Row | Sequence | apparent Kd [1] [nM] | apparent Kd [2] [nM] | apparent Kd [3] [nM] | apparent Kd [4] [nM]
1 | CCUGUCGUAUGAGGAUAUGGUCAGCUUUGCUGACCAGAAGGCAUGUCAAUAGACAUGAGGAUCACCCAUGUAGUAAAGACAGGA | 381 | 40.1 |  | 
2 | CCUGUGUGAGGAUAUGGUGUUGGCCACAAGGAAUAGCUCCUCCAGAAGGCACAUGAGGAUCACCCAUGUCGUGG |  |  | 17.6 | 80.3
3 | CCUUCACAUGAGGAUCACCCAUGUCCUAGUCCGUCAGGAUAUAGCCUGCAUCCGCUGUGGCUAGAAGGGACUGCUG | 135 | 207 |  | 
4 | CCUUCUCGUGUCAGGAUAUCCACUCAUCGAAAUUAGGAGAAGGGACAUGAGGAUCACCCAUGUAUACAUGCCAG |  |  | 73 | 102
5 | CGAAAAUUUCAGAAGGACCGAUUCCACAUGAGGAUCACCCAUGUCGAUGGUAGGAUAUGGAGUUGUGGACAGGGCGGAUGUUCC | 46.3 | 8.39 |  | 
6 | CGAACUAAGUAGAAGGCAGUCUUAAAAUAGGACUGAGGAUAUACAUGAGGAUCACCCAUGUACUCCUUUAAUAAGUUUGAAAUA |  |  | 5.31 | 5.38
7 | CGAAGAAAGUAGAAGGCAGUCUUAAAAUAGGACUGAGGAUAUACAUGAGGAUCACCCAUGUACUCCUUUAAUAUCUUUGAAAUA |  |  | 5.5 | 5.25
8 | CGAGAUCUUGAGAAGGCAUAAUAUAUAAUACCACAUGUUUACAUGAGGAUCACCCAUGUUUCCAAUGAGGAUAUCAGGAUUUCG |  |  | 19.6 | 14.8
9 | CGAGUGAUAGGAUAUACACCUUUUCAGAACAUGUGGCUGUUACAUGAGGAUCACCCAUGUAGAAGGAUCAAGCG |  |  | 65.8 | 66.3
10 | CGAUAAAGCUGAGGAUAUGAGAAUAGAAAGAAAUCAGAAGGCAGACAUGAGGAUCACCCAUGUGAGUUCUCGAGAUUAGAUAUU |  |  | 25.2 | 60.6
11 | CGAUAACAUAGUUAUCCGUAACGGACAUGAGGAUCACCCAUGUAGGAUAUGUUACUCAACGGGUAACAGAAGGACAUGAGUCUU |  |  | 14.4 | 41.7
12 | CGAUAUUAUAGAGGAUAUGUUUAACAUGAGGAUCACCCAUGUGAGGUGGAAUUAAUGUAUUACUUACAGAAGGCUAUACAAUCG |  |  | 316 | 432
13 | CGAUGUUAUGCAGGAUAUCUCCCUUGAAUGCGGAGAGAAGGGCAUAGGGAGACAUACGCCUUAUUACAUGAGGAUCACCCAUGU |  |  | 8.42 | 7.86
14 | CGAUUAUUGAUCCAUUUUUACAACAUGAGGAUCACCCAUGUGCAGGAUAUCGUGGUGAUUAACUACGAGAAGGGCAAAUUCACG |  |  | 123 | 220
15 | CGAUUUGUAGGAUAUGUAUGAGUAAUCCCUUUUUAUGAAGAACAUGAGGAUCACCCAUGUAGAAGGGCAUUGUA |  |  | 19.6 | 17.6
16 | CGCAAUAUACAGAAGGAGUUAUUUAGAGGAUUACUAGGAUAUGUUCACAUGAGGAUCACCCAUGUCAUAUGGAGUUUUAUUGCG |  |  | 9.43 | 8.27
17 | CGCACUAAACAUGAGGAUCACCCAUGUAACUAAGAGCUAGUCAGAAGGCAUAAUUAGUGAAUUAAUGAGGAUAUGAAUAGUGCG | 157 | 62.2 |  | 
18 | CGCACUAUACAUGAGGAUCACCCAUGUUAACAUGAGCUAUUCAGAAGGCAUAAUUAGAGAAUAAAUGAGGAUAUGAUUAGUGCG | 34.7 | 18.8 |  | 
19 | CGCAUACUAGGAUAUACAUGAGGAUCACCCAUGUCGCCGGGCCCACUCAUACUAAAACGUAGAAGGAGUUUGCC |  |  | 18.5 | 18.8
20 | CGCCGACAUGAGGAUCACCCAUGUCACAUCUGGUCAGGAUAUGGUGUGGUUUGGCUAUUGCCAGAAGGGACCUCAG | 101 | 102 |  | 
21 | CGCCUGUAAGGAUAUUAGUAGUAGUCAGAAAAGACUAUUACUGAGAAGGUACAUGAGGAUCACCCAUGUUGGCG |  |  | 15.3 | 20.4
22 | CGCCUGUGAGGAUAUUAGUAGUAGUCAGAAUAGACUAUUACUGAGAAGGUACAUGAGGAUCACCCAUGUUGGCG |  |  | 20.9 | 19.1
23 | CGCGAACAGGUUAACAUGAGGAUCACCCAUGUGGACUCAUGGUAGGAUAUCGGGAAGGAGGAAACCGAGAAGGGCCGGUGAGCC | 324 | 107 |  | 
24 | CGCGAACAGUUUAACAUGAGGAUCACCCAUGUGGACUCAUGGUAGGAUAUCGGGAAGGAGGAAACCGAGAAGGGCUGGUGAGCC | 583 | 419 |  | 
25 | CGCGCGCGUGUUAGGAUAUAUGUGUGUGGUUAUUUAUAGAAGGGACAUGAGGAUCACCCAUGUGUGUGGGCGCG |  |  | 520 | 489
26 | CGCGUAUGAGGAUAUGCAUAAAAGGGUGCACUGAGUCUGUGACAUGAGGAUCACCCAUGUAGAAGGCGUGCGCA |  |  | 26.7 | 73.2
27 | CGCUACAGCCAGAAGGACAUGAGGAUCACCCAUGUAGGAUAUGGGAGACGCAGUCCAGUGUAGAGAAACUACGCUACUGUAGCG | 504 | 216 |  | 
28 | CGCUACAUGAGGAUCACCCAUGUACUUACUUGCACGUGAACGAGAAGGCCACAGCAACACAGCGUGGAGGAUAUCGUGGUGCCU | 10.8 | 9.35 |  | 
